Experimental findings from ChEMBL document CHEMBL4229344 (Eur J Med Chem, 2018) are described below.

The target of test [1] is STE20/SPS1-related proline-alanine-rich protein kinase (Homo sapiens) (UniProt Q9UEW8). The test can be described thus: Binding affinity to wild-type human partial length STK39 (P43 to I357 residues) expressed in mammalian expression system assessed as residual binding level at 1 uM by Kinomescan method relative to control.
Test [2] concerns the target Megakaryocyte-associated tyrosine-protein kinase (Homo sapiens) (UniProt P42679). The test can be described thus: Binding affinity to wild-type human full length CTK (M43 to P508 residues) expressed in mammalian expression system assessed as residual binding level at 1 uM by Kinomescan method relative to control. The gist of the method: (§1)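 Single-concentration (1 μM) competition-binding screen run by KINOMEscan against a panel of 468 purified kinases and mutants. The read-out is the relative binding activity of the test compound to each kinase.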

Test [3] addresses Bone morphogenetic protein receptor type-1B (Homo sapiens) (UniProt O00238). The test can be described thus: Binding affinity to wild-type human partial length BMPR1B (D178 to L502 residues) expressed in mammalian expression system assessed as residual binding level at 1 uM by Kinomescan method relative to control. The method in brief: (§2)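 Single-concentration KINOMEscan (DiscoverX) binding screen at 1 μM against a panel of 468 purified kinases and mutants. The read-out is binding relative to control.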

The target in test [4] is Tyrosine-protein kinase Srms (Homo sapiens) (UniProt Q9H3Y6). Put plainly: Binding affinity to wild-type human partial length SRMS (L208 to P488 residues) expressed in mammalian expression system assessed as residual binding level at 1 uM by Kinomescan method relative to control.
The test system of test [5] is eIF-2-alpha kinase GCN2 (Homo sapiens), Q9P2K8 [S808G]. Put plainly: Binding affinity to wild-type human partial length GCN2 kinase domain 2 (R585 to T1018 residues) S808G mutant expressed in bacterial expression system assessed as residual binding level at 1 uM by Kinomescan method relative to control.
In test [6] the target is Serine/threonine-protein kinase MARK2 (Homo sapiens) (UniProt Q7KZI7). Put plainly: Binding affinity to wild-type human partial length MARK2 (M1 to R450 residues) expressed in bacterial expression system assessed as residual binding level at 1 uM by Kinomescan method relative to control. The method in brief: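 Kinome-wide competition binding screen against a panel of 468 purified kinases/mutants, with the test compound at a single concentration of 1 μM. Read-out is the relative binding activity of each kinase in the presence of compound.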

The target of test [7] is Serine/threonine-protein kinase SIK3 (Homo sapiens) (UniProt Q9Y2K2). Put plainly: Binding affinity to wild-type human partial length QSK (A90 to L395 residues) expressed in mammalian expression system assessed as residual binding level at 1 uM by Kinomescan method relative to control.
Test [8] has as its system Epidermal growth factor receptor (Homo sapiens), P00533 [UNDEFINED MUTATION]. Put plainly: Binding affinity to human partial length EGFR L747-E749del/A750P mutant expressed in bacterial expression system assessed as residual binding level at 1 uM by Kinomescan method relative to control. The method in brief:
(§3)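 Kinome-wide single-concentration binding screen (KINOMEscan) at 1 μM against a panel of 468 purified kinases and mutants. Read-out is relative binding of each kinase compared with control. Selectivity across the panel was summarised as an S(10) score.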

Test [9] concerns the target Platelet-derived growth factor receptor alpha (Homo sapiens, UniProt P16234). The test can be described thus: Inhibition of PDGF-induced PDGFRalpha autophosphorylation at Y754 residue in human NCI-H1703 cells after 2 hrs in presence of PDGF-AA by Western blot analysis. Format: cell-based.
Test [10] has as its system Phosphatidylinositol 4,5-bisphosphate 3-kinase catalytic subunit alpha isoform (Homo sapiens), P42336 [Q546K]. The test can be described thus: Binding affinity to human partial length PIK3CA Q546K mutant (R108 to N1068 residues) expressed in mammalian expression system assessed as residual binding level at 1 uM by Kinomescan method relative to control. The gist of the method:
as §3

Test [11] has as its system Epidermal growth factor receptor (Homo sapiens), P00533 [G719S]. Put plainly: Binding affinity to human partial length EGFR G719S mutant (R669 to V1011 residues) expressed in bacterial expression system assessed as residual binding level at 1 uM by Kinomescan method relative to control. The gist of the method: as §3
Test [12] addresses TGF-beta receptor type-1 (Homo sapiens) (UniProt P36897). Put plainly: Binding affinity to wild-type human partial length TGFBR1 (D179 to M503 residues) expressed in bacterial expression system assessed as residual binding level at 1 uM by Kinomescan method relative to control.
In test [13] the target is Cyclin-dependent kinase 2 homolog (Plasmodium falciparum (isolate 3D7)) (UniProt P61075). The test can be described thus: Binding affinity to wild-type Plasmodium falciparum 3D7 full length PK5 (M1 to N288 residues) expressed in mammalian expression system assessed as residual binding level at 1 uM by Kinomescan method relative to control. The gist of the method:
as §1

The target of test [14] is Mitogen-activated protein kinase kinase kinase 1 (Homo sapiens) (UniProt Q13233). The test can be described thus: Binding affinity to wild-type human partial length MAP3K1 (L1202 to W1512 residues) expressed in mammalian expression system assessed as residual binding level at 1 uM by Kinomescan method relative to control.
Test [15] concerns the target Ribosomal protein S6 kinase alpha-1 (Homo sapiens) (UniProt Q15418). Put plainly: Binding affinity to wild-type human partial length N-terminal RSK1 Kinase domain 1 (M1 to E388 residues) expressed in bacterial expression system assessed as residual binding level at 1 uM by Kinomescan method relative to control.
In test [16] the target is RAC-alpha serine/threonine-protein kinase (Homo sapiens) (UniProt P31749). Put plainly: Binding affinity to wild-type human partial length AKT1 expressed in bacterial expression system assessed as residual binding level at 1 uM by Kinomescan method relative to control. The method in brief:
as §2

The target of test [17] is Rho-associated protein kinase 2 (Homo sapiens) (UniProt O75116). The test can be described thus: Binding affinity to wild-type human partial length ROCK2 (M1 to T431 residues) expressed in mammalian expression system assessed as residual binding level at 1 uM by Kinomescan method relative to control.
Test [18] deals with Serine/threonine-protein kinase Nek5 (Homo sapiens) (UniProt Q6P3R8). The test can be described thus: Binding affinity to wild-type human partial length NEK5 (M1 to M279 residues) expressed in bacterial expression system assessed as residual binding level at 1 uM by Kinomescan method relative to control.
Test [19] addresses Serine/threonine-protein kinase MRCK gamma (Homo sapiens) (UniProt Q6DT37). The test can be described thus: Binding affinity to wild-type human partial length DMPK2 (S46 to S408 residues) expressed in bacterial expression system assessed as residual binding level at 1 uM by Kinomescan method relative to control.
The target of test [20] is Cyclin-dependent kinase-like 2 (Homo sapiens) (UniProt Q92772). The test can be described thus: Binding affinity to wild-type human partial length CDKL2 (M1 to D327 residues) expressed in bacterial expression system assessed as residual binding level at 1 uM by Kinomescan method relative to control.
In test [21] the target is Serine/threonine-protein kinase PAK 4 (Homo sapiens) (UniProt O96013). The test can be described thus: Binding affinity to wild-type human partial length PAK4 (Q144 to R438 residues) expressed in bacterial expression system assessed as residual binding level at 1 uM by Kinomescan method relative to control.
Test [22] concerns the target Serine/threonine-protein kinase BRSK1 (Homo sapiens) (UniProt Q8TDC3). Put plainly: Binding affinity to wild-type human partial length BRSK1 (M1 to E754 residues) expressed in bacterial expression system assessed as residual binding level at 1 uM by Kinomescan method relative to control.

TGF-beta receptor type-1 (Homo sapiens), sequence (P36897 whole entry, the tested form may be a part): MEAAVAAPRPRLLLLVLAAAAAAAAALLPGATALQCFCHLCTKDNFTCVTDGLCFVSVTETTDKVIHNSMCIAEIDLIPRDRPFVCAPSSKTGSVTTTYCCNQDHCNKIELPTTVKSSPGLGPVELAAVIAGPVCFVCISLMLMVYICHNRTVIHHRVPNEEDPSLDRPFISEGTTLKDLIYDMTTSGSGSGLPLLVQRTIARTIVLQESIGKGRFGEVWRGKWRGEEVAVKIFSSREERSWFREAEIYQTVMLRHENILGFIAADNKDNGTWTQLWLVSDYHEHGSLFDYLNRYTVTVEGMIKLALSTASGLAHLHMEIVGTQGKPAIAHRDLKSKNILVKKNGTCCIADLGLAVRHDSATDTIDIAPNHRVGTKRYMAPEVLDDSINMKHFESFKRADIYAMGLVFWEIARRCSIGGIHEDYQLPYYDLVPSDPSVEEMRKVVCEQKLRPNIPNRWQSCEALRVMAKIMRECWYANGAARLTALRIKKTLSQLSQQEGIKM
Serine/threonine-protein kinase SIK3 (Homo sapiens), sequence (Q9Y2K2 whole entry, looked up, the tested form may be a part): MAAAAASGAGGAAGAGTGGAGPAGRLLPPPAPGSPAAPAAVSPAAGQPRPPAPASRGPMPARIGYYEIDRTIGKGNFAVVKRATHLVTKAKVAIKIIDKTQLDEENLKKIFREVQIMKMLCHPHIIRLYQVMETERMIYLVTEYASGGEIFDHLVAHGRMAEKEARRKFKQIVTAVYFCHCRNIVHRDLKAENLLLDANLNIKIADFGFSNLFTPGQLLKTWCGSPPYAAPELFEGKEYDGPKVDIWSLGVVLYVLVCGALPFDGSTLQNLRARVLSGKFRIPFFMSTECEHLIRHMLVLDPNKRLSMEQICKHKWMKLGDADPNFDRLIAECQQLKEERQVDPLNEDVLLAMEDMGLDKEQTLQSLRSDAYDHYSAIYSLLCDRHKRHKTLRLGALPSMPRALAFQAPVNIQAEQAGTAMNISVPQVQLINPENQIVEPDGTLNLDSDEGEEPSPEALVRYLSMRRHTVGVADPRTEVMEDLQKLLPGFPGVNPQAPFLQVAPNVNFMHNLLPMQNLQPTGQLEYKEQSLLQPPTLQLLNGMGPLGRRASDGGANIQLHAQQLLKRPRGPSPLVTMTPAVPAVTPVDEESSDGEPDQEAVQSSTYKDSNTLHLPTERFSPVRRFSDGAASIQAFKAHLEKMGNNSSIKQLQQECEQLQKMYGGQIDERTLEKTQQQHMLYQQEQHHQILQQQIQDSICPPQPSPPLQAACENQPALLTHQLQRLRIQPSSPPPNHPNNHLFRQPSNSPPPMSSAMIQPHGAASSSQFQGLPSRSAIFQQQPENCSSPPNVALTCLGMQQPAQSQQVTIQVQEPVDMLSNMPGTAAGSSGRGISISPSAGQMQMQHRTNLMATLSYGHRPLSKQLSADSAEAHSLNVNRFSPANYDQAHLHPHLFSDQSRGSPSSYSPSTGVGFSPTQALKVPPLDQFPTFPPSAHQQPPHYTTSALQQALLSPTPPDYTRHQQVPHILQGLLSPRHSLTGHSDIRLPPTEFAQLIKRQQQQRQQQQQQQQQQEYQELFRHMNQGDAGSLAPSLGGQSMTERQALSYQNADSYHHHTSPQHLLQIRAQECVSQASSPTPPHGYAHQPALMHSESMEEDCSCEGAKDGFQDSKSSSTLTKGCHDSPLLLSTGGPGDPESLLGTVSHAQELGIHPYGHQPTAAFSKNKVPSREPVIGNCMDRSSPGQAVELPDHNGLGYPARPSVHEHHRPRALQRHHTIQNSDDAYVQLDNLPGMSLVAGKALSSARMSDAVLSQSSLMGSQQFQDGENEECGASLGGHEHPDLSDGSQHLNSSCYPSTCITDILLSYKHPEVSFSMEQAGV
Cyclin-dependent kinase-like 2 (Homo sapiens), sequence (Q92772 whole entry, the tested form may be a part): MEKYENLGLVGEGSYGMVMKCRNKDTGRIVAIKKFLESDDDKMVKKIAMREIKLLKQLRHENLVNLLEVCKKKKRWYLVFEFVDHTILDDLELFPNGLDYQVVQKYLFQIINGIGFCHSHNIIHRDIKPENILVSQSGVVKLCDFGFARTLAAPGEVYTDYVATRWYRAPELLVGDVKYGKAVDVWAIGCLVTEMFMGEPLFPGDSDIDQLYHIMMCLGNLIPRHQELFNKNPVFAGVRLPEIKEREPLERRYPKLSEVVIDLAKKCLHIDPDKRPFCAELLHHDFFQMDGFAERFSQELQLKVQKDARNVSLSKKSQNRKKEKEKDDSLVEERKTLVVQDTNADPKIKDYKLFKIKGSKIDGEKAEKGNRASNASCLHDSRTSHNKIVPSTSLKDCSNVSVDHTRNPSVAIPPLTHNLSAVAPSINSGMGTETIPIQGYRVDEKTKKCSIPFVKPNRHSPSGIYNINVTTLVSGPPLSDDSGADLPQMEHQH
Megakaryocyte-associated tyrosine-protein kinase (Homo sapiens), sequence (P42679 whole entry, the tested form may be a part): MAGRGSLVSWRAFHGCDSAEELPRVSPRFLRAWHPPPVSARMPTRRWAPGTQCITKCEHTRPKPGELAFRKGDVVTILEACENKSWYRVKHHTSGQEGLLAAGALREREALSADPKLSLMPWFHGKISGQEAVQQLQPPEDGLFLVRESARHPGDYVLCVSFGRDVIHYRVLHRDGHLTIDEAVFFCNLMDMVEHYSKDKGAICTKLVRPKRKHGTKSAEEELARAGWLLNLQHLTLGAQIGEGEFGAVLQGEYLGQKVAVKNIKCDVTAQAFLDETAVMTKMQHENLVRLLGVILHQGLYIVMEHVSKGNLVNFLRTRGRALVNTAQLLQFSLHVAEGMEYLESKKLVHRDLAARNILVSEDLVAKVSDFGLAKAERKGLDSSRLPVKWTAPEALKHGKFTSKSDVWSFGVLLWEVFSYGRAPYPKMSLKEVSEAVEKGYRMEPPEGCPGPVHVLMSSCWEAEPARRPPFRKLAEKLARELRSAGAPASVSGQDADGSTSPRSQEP
Platelet-derived growth factor receptor alpha, sequence (P16234 whole entry, the tested form may be a part, canonical isoform): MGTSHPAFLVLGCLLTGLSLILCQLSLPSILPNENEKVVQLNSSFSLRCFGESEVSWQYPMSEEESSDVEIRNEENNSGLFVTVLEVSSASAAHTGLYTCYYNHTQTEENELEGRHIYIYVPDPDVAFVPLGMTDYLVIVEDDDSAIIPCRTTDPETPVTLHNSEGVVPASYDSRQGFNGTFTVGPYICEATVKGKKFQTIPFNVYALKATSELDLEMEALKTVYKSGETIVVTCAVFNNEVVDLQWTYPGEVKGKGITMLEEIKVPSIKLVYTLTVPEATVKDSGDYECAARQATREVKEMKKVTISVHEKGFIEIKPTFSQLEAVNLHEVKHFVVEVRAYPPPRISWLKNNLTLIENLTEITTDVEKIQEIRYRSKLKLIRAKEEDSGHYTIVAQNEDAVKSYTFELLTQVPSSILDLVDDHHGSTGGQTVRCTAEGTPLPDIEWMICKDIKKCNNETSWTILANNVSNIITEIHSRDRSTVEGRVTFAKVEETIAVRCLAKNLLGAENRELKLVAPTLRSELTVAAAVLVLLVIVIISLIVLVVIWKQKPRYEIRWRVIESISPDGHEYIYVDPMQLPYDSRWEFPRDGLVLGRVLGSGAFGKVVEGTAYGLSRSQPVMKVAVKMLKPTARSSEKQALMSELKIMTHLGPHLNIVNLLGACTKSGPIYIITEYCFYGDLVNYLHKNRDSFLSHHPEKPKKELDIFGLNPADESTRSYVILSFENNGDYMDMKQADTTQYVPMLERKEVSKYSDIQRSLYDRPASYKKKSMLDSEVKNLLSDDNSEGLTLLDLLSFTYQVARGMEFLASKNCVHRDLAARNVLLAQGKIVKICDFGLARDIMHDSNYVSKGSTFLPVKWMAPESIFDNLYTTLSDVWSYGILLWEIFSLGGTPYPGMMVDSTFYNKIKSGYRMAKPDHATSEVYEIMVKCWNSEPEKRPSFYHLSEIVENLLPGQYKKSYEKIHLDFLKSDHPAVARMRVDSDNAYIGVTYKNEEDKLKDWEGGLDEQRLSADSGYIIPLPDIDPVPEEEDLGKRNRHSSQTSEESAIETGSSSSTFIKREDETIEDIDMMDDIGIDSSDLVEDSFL
Serine/threonine-protein kinase Nek5 (Homo sapiens), sequence (Q6P3R8 whole entry, the tested form may be a part): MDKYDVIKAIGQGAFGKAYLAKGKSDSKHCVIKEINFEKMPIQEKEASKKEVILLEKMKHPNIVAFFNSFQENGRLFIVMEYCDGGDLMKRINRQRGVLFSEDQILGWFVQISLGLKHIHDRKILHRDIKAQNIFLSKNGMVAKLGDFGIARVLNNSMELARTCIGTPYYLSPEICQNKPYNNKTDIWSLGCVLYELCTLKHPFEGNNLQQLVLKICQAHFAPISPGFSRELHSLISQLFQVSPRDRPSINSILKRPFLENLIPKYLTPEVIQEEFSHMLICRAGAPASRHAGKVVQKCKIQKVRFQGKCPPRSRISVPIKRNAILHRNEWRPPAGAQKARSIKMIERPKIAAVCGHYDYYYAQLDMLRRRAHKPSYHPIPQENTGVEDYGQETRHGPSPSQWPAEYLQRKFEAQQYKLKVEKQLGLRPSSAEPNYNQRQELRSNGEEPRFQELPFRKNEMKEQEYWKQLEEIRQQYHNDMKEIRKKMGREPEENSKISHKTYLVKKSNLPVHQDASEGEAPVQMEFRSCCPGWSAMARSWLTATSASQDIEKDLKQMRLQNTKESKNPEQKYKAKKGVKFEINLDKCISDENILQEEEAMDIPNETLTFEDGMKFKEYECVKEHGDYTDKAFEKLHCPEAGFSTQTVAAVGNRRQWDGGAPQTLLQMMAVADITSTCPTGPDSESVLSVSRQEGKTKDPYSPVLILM
Cyclin-dependent kinase 2 homolog (Plasmodium falciparum (isolate 3D7)), sequence (P61075 whole entry, the tested form may be a part): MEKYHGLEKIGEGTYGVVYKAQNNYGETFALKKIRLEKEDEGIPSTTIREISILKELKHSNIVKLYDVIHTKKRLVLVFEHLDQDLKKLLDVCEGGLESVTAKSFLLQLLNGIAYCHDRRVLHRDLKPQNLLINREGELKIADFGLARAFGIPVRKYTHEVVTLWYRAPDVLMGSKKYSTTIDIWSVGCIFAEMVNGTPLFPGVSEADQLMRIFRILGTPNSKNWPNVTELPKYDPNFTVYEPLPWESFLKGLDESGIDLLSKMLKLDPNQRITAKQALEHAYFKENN

On to `Cc1ccc(NC(=O)c2ccc(CN(CCN(C)C)C(=O)c3cccnc3)cc2)cc1Nc1nccc(-c2cccnc2)n1`, for which the Activity in test [1] is 90%; in [2], 90%; in test [3], 95%; in test [4] it was 97%; in test [5], 71%; in test [6], 91%. Also, the Activity was found to be 96% in test [7]; 77% in test [8]; 90% in test [10]; 85% in test [11]; 100% in [12]; 100% in test [13]. The Activity turned out to be 88% in [14]; 99% in test [15]; 95% in [16]; 100% in test [17]; 99% in test [18]; 100% in test [19]. The Activity in test [20] is 95%; in [21], 98%; in test [22], 93%. Moreover, the inhibition result in test [9] was “Dose-dependent effect”.
